Laboratory results taken from ChEMBL document CHEMBL4823316, “Synthesis and evaluation of squaramide and thiosquaramide inhibitors of the DNA repair enzyme SNM1A” (Bioorg Med Chem, 2021).
The source made the active and inactive calls. The calls are words filed in the database; no cut-off is given here.

Columns and labels:
[1] = biological target: T1, DNA cross-link repair 1A protein (Homo sapiens) (UniProt Q6PJP8); test: Inhibition of SNM1A (unknown origin) assessed as reduction in oligonucleotide digestion at 1 mM using 21mer fluorescent oligonucleotide as substrate preincubated for 5 mins followed by substrate addition and measured after 1 hr by PAGE analysis; details: time 65.0 min
T1 sequence (whole entry): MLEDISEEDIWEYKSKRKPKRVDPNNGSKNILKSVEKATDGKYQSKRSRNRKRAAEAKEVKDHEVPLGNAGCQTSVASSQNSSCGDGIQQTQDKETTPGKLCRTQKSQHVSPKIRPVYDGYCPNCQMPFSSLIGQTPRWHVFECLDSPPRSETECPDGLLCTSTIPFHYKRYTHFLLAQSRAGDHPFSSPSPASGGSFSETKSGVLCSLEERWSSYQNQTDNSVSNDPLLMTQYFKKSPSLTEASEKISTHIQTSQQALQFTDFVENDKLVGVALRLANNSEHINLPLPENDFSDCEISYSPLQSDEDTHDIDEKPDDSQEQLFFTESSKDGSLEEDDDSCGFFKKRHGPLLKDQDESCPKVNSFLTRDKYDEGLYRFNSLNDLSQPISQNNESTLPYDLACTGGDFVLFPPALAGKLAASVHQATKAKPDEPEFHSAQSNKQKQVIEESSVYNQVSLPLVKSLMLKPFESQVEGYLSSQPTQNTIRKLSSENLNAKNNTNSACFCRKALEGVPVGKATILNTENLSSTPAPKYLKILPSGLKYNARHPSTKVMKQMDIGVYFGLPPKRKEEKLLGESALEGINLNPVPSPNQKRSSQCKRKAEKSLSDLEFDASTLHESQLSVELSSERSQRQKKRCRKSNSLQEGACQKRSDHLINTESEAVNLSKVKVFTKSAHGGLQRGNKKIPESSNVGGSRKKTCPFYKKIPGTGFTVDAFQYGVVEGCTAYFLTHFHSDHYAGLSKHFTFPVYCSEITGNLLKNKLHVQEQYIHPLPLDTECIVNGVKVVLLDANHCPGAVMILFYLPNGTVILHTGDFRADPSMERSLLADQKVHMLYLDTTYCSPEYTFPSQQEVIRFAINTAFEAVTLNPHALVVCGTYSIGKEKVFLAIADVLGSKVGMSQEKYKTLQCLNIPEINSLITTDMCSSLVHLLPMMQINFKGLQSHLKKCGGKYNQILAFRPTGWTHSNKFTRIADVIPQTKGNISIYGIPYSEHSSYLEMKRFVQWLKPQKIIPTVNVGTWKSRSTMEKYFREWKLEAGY

[2] = biological target: T1, DNA cross-link repair 1A protein (Homo sapiens); test: Inhibition of SNM1A (unknown origin) assessed as reduction in oligonucleotide digestion at 333 uM using 21mer fluorescent oligonucleotide as substrate preincubated for 5 mins followed by substrate addition and measured after 1 hr by PAGE analysis; details: time 65.0 min
[3] = Metal chelating activity assessed as Zn2+-compound complex formation by measuring equilibrium constant measured at 1:2 compound to metal ion ratio by UV-Vis titration based analysis
In short: (§1)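 Compounds in MeCN titrated with Zn(ClO₄)₂ and followed by UV–Vis. Binding constants for 1:1, 1:2 and 2:1 ligand–metal species were derived by global non-linear regression, comparing two- and three-species models. Described as qualitative.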

[4] = Metal chelating activity assessed as Zn2+-compound complex formation by measuring equilibrium constant measured at 1:1 compound to metal ion ratio by UV-Vis titration based analysis; in short: as §1
[5] = Metal chelating activity assessed as Zn2+-compound complex formation by measuring equilibrium constant measured at 2:1 compound to metal ion ratio by UV-Vis titration based analysis; in short: as §1
[6] = biological target: T2, DNA cross-link repair 1A protein (Homo sapiens, UniProt Q6PJP8); test: Inhibition of SNM1A (unknown origin) by real time fluorescence assay
T2 sequence (Q6PJP8 whole entry): T1 sequence (whole entry)
In short: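 Real-time fluorescence assay of SNM1A exonuclease activity used to derive IC₅₀ from a concentration series. Unmodified thymidine run as control. Error bars from 6 independent repeats.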

SMILES | inhibition [1] | further results
CCN(CC)c1c(N[C@H]2C[C@H](n3cc(C)c(=O)[nH]c3=O)O[C@@H]2CO)c(=S)c1=S | Active | 
Cc1cn([C@H]2C[C@H](Nc3c(N(C)O)c(=O)c3=O)[C@@H](CO)O2)c(=O)[nH]c1=O | Active | inhibition [2]: Active; Kb [3]: 6.6 10^1/M; Kb [4]: 3 10^4/M
Cc1cn([C@H]2C[C@H](Nc3c(O)c(=O)c3=O)[C@@H](CO)O2)c(=O)[nH]c1=O |  | Kb [5]: 3.2 10^6/M; Kb [4]: 4 10^4/M
Cc1cn([C@H]2C[C@H](O)[C@@H](CNc3c(Nc4ccccc4O)c(=O)c3=O)O2)c(=O)[nH]c1=O | inactive | 
CN(O)c1c(N[C@H]2[C@@H](O)[C@H](n3ccc(=O)[nH]c3=O)O[C@@H]2CO)c(=O)c1=O | Active | 
Cc1cn([C@H]2C[C@H](O)[C@H](CNc3c(N[C@H]4C[C@H](n5cc(C)c(=O)[nH]c5=O)O[C@@H]4CO)c(=S)c3=S)O2)c(=O)[nH]c1=O | Active | 
Cc1cn([C@H]2C[C@H](O)[C@@H](CNc3c(O)c(=O)c3=O)O2)c(=O)[nH]c1=O | inactive | 
Cc1cn([C@H]2C[C@H](O)[C@@H](CNc3c(NCCO)c(=O)c3=O)O2)c(=O)[nH]c1=O | inactive | 
Cc1cn([C@H]2C[C@H](O)[C@@H](CO)O2)c(=O)[nH]c1=O [DOXRIBTIMINE] | inactive | IC50 [6]: Not Active
CCOc1c(NC[C@H]2O[C@@H](n3cc(C)c(=O)[nH]c3=O)C[C@@H]2O)c(=O)c1=O | inactive | 
CCN(CC)c1c(NC[C@H]2O[C@@H](n3cc(C)c(=O)[nH]c3=O)C[C@@H]2O)c(=O)c1=O | inactive | 
CCN(CC)c1c(NC[C@H]2O[C@@H](n3cc(C)c(=O)[nH]c3=O)C[C@@H]2O)c(=S)c1=S |  | Kb [3]: 1.7 10^2/M; Kb [5]: 1.2 10^6/M; Kb [4]: 6.8 10^5/M
